The test system of test [1] is HCT-116. Nature of the test: Induction of apoptosis in human HCT116 cells assessed as caspase-3 activation at GI50 after 24 hrs. Format: functional, cell-based. The method in brief: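 HCT-116 cells exposed for 24 h at the respective GI₅₀ or 5×GI₅₀ concentration, with a DMSO control, then assayed for caspase-3 activity. Data are mean ± s.d. of two independent experiments, and significance versus DMSO was set at p <0.05.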

Test [2] has as its system MCF7. Nature of the test: Cytotoxicity against human MCF7 cells after 48 hrs by MTT assay. Format: functional. The following applies: MCF7, 48 h. (In general: Tetrazolium dyes change colour on reduction, which living cells bring about.)
Test [3] deals with HCT-116. In words: Induction of apoptosis in human HCT116 cells assessed as at 5 times GI50 after 24 hrs by AnnexinV/PI staining-based flow cytometry.
Test [4] deals with HCT-116. Nature of the test: Cell cycle arrest in human HCT116 cells at 5 times GI50 after 24 hrs by AnnexinV/PI staining-based flow cytometry. The format is functional. For orientation: A flow cytometer gives signals particle by particle.
In test [5] the test system is HCT-116. Nature of the test: Cytotoxicity against human HCT116 cells after 48 hrs by MTT assay. Format: functional. The following applies: HCT-116, 48 h.
The target in another test is CDK9/cyclin T1 (Homo sapiens, UniProt P50750). In words: Inhibition of CDK9/CyclinT1. Format: protein-complex assay.
Sequence of CDK9/cyclin T1 (O60563 whole entry): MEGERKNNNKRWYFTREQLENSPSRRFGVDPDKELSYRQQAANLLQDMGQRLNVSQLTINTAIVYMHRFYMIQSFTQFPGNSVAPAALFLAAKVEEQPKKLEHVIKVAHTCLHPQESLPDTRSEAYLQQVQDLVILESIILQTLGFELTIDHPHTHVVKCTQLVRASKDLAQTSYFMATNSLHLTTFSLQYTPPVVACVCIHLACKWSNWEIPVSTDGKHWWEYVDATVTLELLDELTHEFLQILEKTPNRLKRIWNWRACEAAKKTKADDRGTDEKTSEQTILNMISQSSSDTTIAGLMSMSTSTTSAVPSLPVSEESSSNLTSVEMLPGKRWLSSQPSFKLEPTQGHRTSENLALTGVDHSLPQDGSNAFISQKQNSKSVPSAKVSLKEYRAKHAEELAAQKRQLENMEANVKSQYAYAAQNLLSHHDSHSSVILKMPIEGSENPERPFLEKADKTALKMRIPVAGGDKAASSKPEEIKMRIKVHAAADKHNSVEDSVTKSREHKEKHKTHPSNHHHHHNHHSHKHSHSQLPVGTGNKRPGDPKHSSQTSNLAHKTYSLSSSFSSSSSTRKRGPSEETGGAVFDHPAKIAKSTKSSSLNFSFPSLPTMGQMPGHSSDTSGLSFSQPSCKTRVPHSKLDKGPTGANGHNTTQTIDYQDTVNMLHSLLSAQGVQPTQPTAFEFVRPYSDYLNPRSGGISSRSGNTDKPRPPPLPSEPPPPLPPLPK
Sequence of CDK9/cyclin T1 (P50750 whole entry): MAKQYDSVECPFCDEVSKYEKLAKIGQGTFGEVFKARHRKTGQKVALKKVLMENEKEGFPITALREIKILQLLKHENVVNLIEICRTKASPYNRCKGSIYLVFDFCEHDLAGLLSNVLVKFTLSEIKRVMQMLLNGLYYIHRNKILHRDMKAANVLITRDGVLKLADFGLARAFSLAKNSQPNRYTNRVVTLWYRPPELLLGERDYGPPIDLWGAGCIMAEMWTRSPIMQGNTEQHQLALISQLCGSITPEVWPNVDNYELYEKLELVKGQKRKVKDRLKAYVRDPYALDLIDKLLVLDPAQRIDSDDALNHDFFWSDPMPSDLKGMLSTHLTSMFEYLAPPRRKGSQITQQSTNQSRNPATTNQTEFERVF
Test [6] deals with Cyclin-dependent kinase 2/cyclin A (Homo sapiens) (UniProt P24941+P20248+P78396). In words: Inhibition of CDK2/Cyclin A. The format is protein-complex assay.
In test [7] the test system is HCT-116. In words: Induction of apoptosis in human HCT116 cells assessed as early apoptosis cells at 5 times GI50 after 24 hrs by AnnexinV/PI staining-based flow cytometry. Format: functional. The procedure, abridged: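 HCT-116 cells were treated for 24 h alongside a DMSO control, stained with annexin V/PI and analysed by flow cytometry. Early apoptotic cells were scored as AnnV+/PI−, and late apoptotic cells as AnnV+/PI+. Values are mean ± s.d.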

Test [8] has as its system HCT-116. Nature of the test: Cell cycle arrest in human HCT116 cells assessed as accumulation at G2/M phase at 5 times GI50 after 24 hrs by […]PI staining-based flow cytometry. The format is functional.
The target in test [9] is Cyclin-dependent kinase 9 (Homo sapiens) (UniProt P50750). In words: Inhibition of CDK9 in human HCT116 cells assessed as reduction in Mcl-1 protein level at GI50 after 24 hrs by Western blot analysis. The format is cell-based. The following applies: HCT-116. A general note: A western blot detects proteins with antibodies after separation by electrophoresis.
Sequence of Cyclin-dependent kinase 9 (Homo sapiens) (P50750 whole entry): as above
For test [10] the target is unchanged. Nature of the test: Inhibition of CDK9-mediated phosphorylation of RNA polymerase 2 at Ser2 in human HCT116 cells at GI50 after 24 hrs by Western blot analysis. The format is cell-based. The following applies: HCT-116. The method in brief:
(§1)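 Western blot of HCT-116 cells after 24 h treatment across a concentration series, probing RNAPII CTD pSer-2 with β-actin as the internal loading control.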

Test [11] has the same target. In words: Inhibition of CDK9-mediated phosphorylation of RNA polymerase 2 at Ser2 in human HCT116 cells after 24 hrs by Western blot analysis. Format: cell-based. The following applies: HCT-116. The method in brief: as §1
For test [12] the target is unchanged. In words: Inhibition of CDK9 in human HCT116 cells assessed as reduction in MDM2 protein level at GI50 after 24 hrs by Western blot analysis. Format: cell-based. The following applies: HCT-116.
For test [13], the system named is HCT-116. In words: Ratio of DRB GI50 to compound GI50 for human HCT116 cells. Format: functional.
For test [14], the system named is MCF7. In words: Ratio of DRB GI50 to compound GI50 for human MCF7 cells. The format is functional.

The source made the active and inactive calls. The calls are words filed in the database; no cut-off is given here.

`CS(=O)(=O)c1nc2cc(Cl)c(Cl)cc2n1C1CCCC1`: in the test with HCT-116 [1], the result was Active. Also, the GI50 in the test with MCF7 [2] and in the test with HCT-116 [5] was 0.6 µM in each case. Further, the Activity in the test with HCT-116 [3] is recorded as <7%. Moreover, in the test on HCT-116 [4], the outcome was inactive. For the same molecule, the Ki at CDK9/cyclin T1 was > 5 µM.

In the case of `Cc1cc2nc(C(F)(F)F)[nH]c2cc1C`, the 50% growth inhibitory concentration (GI50) in the test on MCF7 [2] was 17 µM; with HCT-116 [5], 56 µM.

Consider `CCc1nc2cc(Cl)c(Cl)cc2n1C1CCCC1`, for which the GI50 in the test on MCF7 [2] was determined as 52 µM; in the test on HCT-116 [5], 38 µM.

In the case of `FC(F)(F)c1ccc(Cn2c(C(F)(F)F)nc3cc(Cl)c(Cl)cc32)cc1`, the GI50 with MCF7 [2] came out at 17 µM; with HCT-116 [5], 19 µM.

For `Clc1cc2nc[nH]c2cc1Cl`, the concentration for 50% growth inhibition (GI50) is 73 µM in the test with MCF7 [2] and 66 µM in the test with HCT-116 [5].

For the molecule `Nc1cccc(Cn2c(C(F)(F)F)nc3cc(Cl)c(Cl)cc32)c1`, the results for the concentration for 50% growth inhibition (GI50) in the test with MCF7 [2] and in the test with HCT-116 [5] were 77.5 µM and 22.6 µM, respectively.

For `C[S+]([O-])c1nc2cc(Cl)c(Cl)cc2n1C1CCCC1` (stereo not drawn), in the test with HCT-116 [1], the result was Active. In addition, the concentration for 50% growth inhibition (GI50) in the test on MCF7 [2] and in the test on HCT-116 [5] was 0.5 µM each time. For the same molecule, the Activity with HCT-116 [3] is listed as <7%. In the test on HCT-116 [4], the outcome was inactive. The Ki on CDK9/cyclin T1 was > 5 µM.

Take `Clc1cc2nc(-c3ccccc3Cl)[nH]c2cc1Cl`: the GI50 came out at 22 µM in the test with MCF7 [2] and 23 µM with HCT-116 [5].

As to `C=CCn1c(C(F)(F)F)nc2cc(Cl)c(Cl)cc21`, the results for the 50% growth inhibitory concentration (GI50) with MCF7 [2] and with HCT-116 [5] were 87 µM and 89.2 µM, respectively.

`CC(C)c1nc2cc(Cl)c(Cl)cc2n1C1CCCC1`: the results for the GI50 in the test with MCF7 [2] and with HCT-116 [5] were 43 µM and 9 µM, respectively. Besides, the inhibition result in test [6] was “inactive”. Besides, the inhibition constant Ki on CDK9/cyclin T1 worked out at 3.33 µM.

Regarding `OC[C@H]1O[C@@H](n2cnc3cc(Cl)c(Cl)cc32)[C@H](O)[C@@H]1O` [DICHLORORIBOBENZIMIDAZOLE], the Activity in the test with HCT-116 [7] is reported as 20%. In addition, the result with HCT-116 [1] and in the test on HCT-116 [8] was Active. Also, the GI50 in the test on MCF7 [2] stood at 36 µM; in the test on HCT-116 [5], 25 µM.

For `FC(F)(F)c1nc2cc(Cl)c(Cl)cc2n1CC1CC1`, the values for the GI50 with MCF7 [2] and in the test on HCT-116 [5] were 60.2 µM and 61.3 µM, respectively.

For the molecule `FC(F)(F)c1cccc(Cn2c(C(F)(F)F)nc3cc(Cl)c(Cl)cc32)c1`, the GI50 in the test with MCF7 [2] is 68 µM; in the test with HCT-116 [5], 50.5 µM.

For `CCc1nc2cc(Cl)c(Cl)cc2[nH]1`, the 50% growth inhibitory concentration (GI50) in the test with MCF7 [2] came to 48 µM; with HCT-116 [5], 46 µM.

On to `CCn1c(C(F)(F)F)nc2cc(Cl)c(Cl)cc21`, for which the GI50 came to 72.9 µM with MCF7 [2] and 95.3 µM with HCT-116 [5].

`FC(F)(F)c1nc2cc(Cl)c(Cl)cc2n1Cc1ccccc1`: the GI50 with MCF7 [2] came to 8.7 µM; in the test on HCT-116 [5], 8.6 µM.

As for `CC(C)n1c(C(F)(F)F)nc2cc(Cl)c(Cl)cc21`, the concentration for 50% growth inhibition (GI50) in the test with MCF7 [2] turned out to be 70.5 µM; in the test with HCT-116 [5], 81.9 µM.

Turning to `CSc1nc2cc(Cl)c(Cl)cc2n1C1CCCC1`, the GI50 in the test on MCF7 [2] was determined as 3.9 µM; in the test with HCT-116 [5] it was 2.9 µM. Besides, the inhibitory constant (Ki) at CDK9/cyclin T1 was > 5 µM.

Consider `O=[N+]([O-])c1ccccc1Cn1c(C(F)(F)F)nc2cc(Cl)c(Cl)cc21`, for which the results for the GI50 in the test on MCF7 [2] and in the test on HCT-116 [5] were 1.5 µM and 5.9 µM, respectively.

For the molecule `Nc1ccccc1Cn1c(C(F)(F)F)nc2cc(Cl)c(Cl)cc21`, the figures for the GI50 in the test with MCF7 [2] and with HCT-116 [5] were 55.6 µM and 26.1 µM, respectively.

Turning to `Cc1nc2cc(Cl)c(Cl)cc2n1C1CCCC1`, the Activity with HCT-116 [7] is >17%. Also, the result in the test on HCT-116 [1] was Active. Also, the inhibition entry in test [9], in test [10] and in test [12] was “Active” each time. Further, the results for the GI50 in the test with MCF7 [2] and in the test with HCT-116 [5] were 40 µM and 13 µM, respectively. For the same molecule, the result in the test with HCT-116 [4] was inactive. For the same molecule, in test [11], the inhibition result was “Dose-dependent effect”. Moreover, the inhibition result in [6] was “inactive”. In addition, affinity on CDK9/cyclin T1 was put at a Ki of 1.51 µM.

Take `Cc1nc2cc(Cl)c(Cl)cc2[nH]1`: the GI50 came to 28 µM with MCF7 [2] and 51 µM in the test with HCT-116 [5].

Regarding `FC(F)(F)c1nc2cc(Cl)c(Cl)cc2[nH]1`, the RatioGI50 in the test with HCT-116 [13] is recorded as 3.5; in the test with MCF7 [14], 6. Moreover, the concentration for 50% growth inhibition (GI50) with MCF7 [2] was found to be 6 µM; in the test with HCT-116 [5], 7 µM.

On to `Cn1c(C(F)(F)F)nc2cc(Cl)c(Cl)cc21`, for which the GI50 in the test on MCF7 [2] is 39 µM; in the test with HCT-116 [5], 56 µM.

With `O=[N+]([O-])c1ccc(Cn2c(C(F)(F)F)nc3cc(Cl)c(Cl)cc32)cc1`, the 50% growth inhibitory concentration (GI50) with MCF7 [2] is 97.3 µM; in the test with HCT-116 [5], 81.6 µM.

With `O=[N+]([O-])c1cccc(Cn2c(C(F)(F)F)nc3cc(Cl)c(Cl)cc32)c1`, the figures for the GI50 with MCF7 [2] and in the test with HCT-116 [5] were 60 µM and 22.8 µM, respectively.

With `CC(C)c1nc2cc(Cl)c(Cl)cc2[nH]1`, the results for the GI50 in the test on MCF7 [2] and with HCT-116 [5] were 57 µM and 52 µM, respectively.

Consider `COc1cc2ncn([C@@H]3O[C@H](CO)[C@@H](O)[C@H]3O)c2cc1OC`, for which the GI50 with MCF7 [2] and in the test on HCT-116 [5] was > 100 µM in each case.

Take `Fc1ccccc1-c1nc2cc(Cl)c(Cl)cc2[nH]1`: the concentration for 50% growth inhibition (GI50) in the test with MCF7 [2] came to 47.5 µM; with HCT-116 [5], 56.5 µM.

Take `OC[C@H]1O[C@@H](n2cnc3cc(F)c(F)cc32)[C@H](O)[C@@H]1O`: the GI50 with MCF7 [2] worked out at 57.9 µM; in the test on HCT-116 [5], 67 µM.

As for `FC(F)(F)c1nc2cc(Cl)c(Cl)cc2n1C1CCCC1`, the 50% growth inhibitory concentration (GI50) in the test on MCF7 [2] is 21 µM; in the test with HCT-116 [5] it was 22 µM.

As to `Clc1cc2ncn(C3CCCC3)c2cc1Cl`, the values for the concentration for 50% growth inhibition (GI50) with MCF7 [2] and in the test with HCT-116 [5] were 42 µM and 37 µM, respectively.

With `CCc1nc2ccccc2n1[C@@H]1O[C@H](CO)[C@@H](O)[C@H]1O`, the figures for the GI50 in the test with MCF7 [2] and in the test on HCT-116 [5] were 71.3 µM and 70.6 µM, respectively.

In the case of `Cc1cc2nc[nH]c2cc1C` [DIMEDAZOL], the GI50 in the test with MCF7 [2] amounted to 20 µM; in the test with HCT-116 [5], 51 µM.

As usually defined, the GI50 is the concentration at which growth is held to half of that of the control. For orientation: Ki means a dissociation constant, usually derived from enzyme kinetics or from competition with a known ligand. Low values mean tighter binding, high ones weaker binding.

(Values after ChEMBL document CHEMBL1944568, “Synthesis and biological evaluation of benzo[d]imidazole derivatives as potential anti-cancer agents” (Bioorg Med Chem Lett, 2012).)
